Measured values: publication PMC11374989 (Asian Journal of Pharmaceutical Sciences, 2024)
In brackets after ≈: the same amount, converted by molar mass.

What was measured:
P. acnes [1] = test: Minimum inhibition concentration; format: cell-based, Propionibacterium acnes; conditions: P. acnes (GDMCC 1.243), anaerobic, 1.5 × 10^6 CFU/ml, 48 h
How it was run: (§1)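 The parent compound was dissolved in DMSO/saline (1:9) and NPs were diluted in water. Samples were serially diluted (1:1 to 1:256, v/v) in LB or RCM broth and incubated 48 h with bacteria. Growth was scored visually. P. acnes (GDMCC 1.243) was grown on RCM at 37 °C anaerobically; S. aureus (GDMCC 1.1220) and S. epidermidis (GDMCC 1.143) were grown on NA at 37 °C.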

TNF-α = test: Anti-inflammatory activity, ELISA, LPS-treated HaCaT cells; format: cell-based; conditions: 5 µmol/l for 12 h, then 1 µg/ml LPS 24 h, vs LPS, n = 3
How it was run: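 HaCaT cells were grown in DMEM with 10% FBS and 1% penicillin at 37 °C and 5% CO2. They were seeded in 6-well plates and precultured to 80% confluence. Test compound was given for 12 h, then 1 µg/ml LPS for 24 h. Medium-only (36 h) and LPS-only groups served as controls. TNF-α in the supernatant was measured by ELISA; n = 3.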

Sau. = test: Minimum inhibition concentration; format: cell-based, Staphylococcus aureus; conditions: Sau. (GDMCC 1.1220), 1.5 × 10^6 CFU/ml, 48 h
How it was run: as §1

NF-κB (p65) = test: Immunohistochemical observation of skin; format: in vivo, BALB/c-nu mice; conditions: after 7 d topical hydrogel, vs control group, n = 3
How it was run: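 P. acnes-infected nude mice were treated topically with 1 mg/ml hydrogel. Skin was collected at the end of treatment and paraffin sections were immunostained with mouse anti-NF-κB p65 antibody (1:400). Staining was quantified as average optical density (AOD) per group by image analysis.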

[2] = tested on: P. acnes-induced skin inflammation; test: P. acnes infection; format: in vivo, BALB/c-nu mice
How it was run: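 Six-week-old male BALB/c-nu mice were acclimatized 3 d. They received P. acnes (1.5 × 10^8 CFU/ml) daily by intradermal injection into dorsal skin at 0.05 ml/10 g; the blank group was not injected. Test compound in 1 mg/ml Carbopol 940 hydrogel was applied topically to the inflamed area at 0.05 g/10 g; controls were left untreated. Swelling length and width were measured by caliper, with volume V = a×b²/2.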

Sep. = test: Minimum inhibition concentration; format: cell-based, Staphylococcus epidermidis; conditions: Sep. (GDMCC 1.143), 1.5 × 10^6 CFU/ml, 48 h
How it was run: as §1

[3] = Oil-water distribution coefficient; format: physicochemical; conditions: n-octanol/water, logP Average, 25 °C, n = 3
P. acnes [4] = test: In vivo antibacterial efficiency; parameters: species or system BALB/c-nu mice; conditions: after 7 d of treatment, vs control, n = 3
How it was run: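 Six-week-old male BALB/c-nu mice were acclimatized for 3 d. They received daily intradermal dorsal injections of P. acnes at 1.5 x 10^8 CFU/ml, 0.05 ml/10 g. Test compound in 1 mg/ml Carbopol 940 hydrogel was applied topically at 0.05 g/10 g; controls were untreated. At the end, 8 mm punch biopsies were homogenized in 2 ml PBS and diluted 10 times. A 0.1 ml aliquot was plated on RCM and grown anaerobically at 37 °C for 48 h. Colonies were counted and expressed as treated vs control (%).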

IL-8 mRNA = test: RT-PCR of inflammatory factors, LPS-treated HaCaT cells; format: cell-based; conditions: 5 µmol/l for 12 h, then 1 µg/ml LPS 24 h, n = 3
[5] = Visualization of skin penetration by CLSM; format: in vitro ADME, BALB/c-nu nude mice; conditions: 6 h treatment
How it was run: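 Dorsal skin was excised from six-week-old male BALB/c-nu nude mice and cleared of subcutaneous tissue. It was exposed to C6-loaded nanoparticles of the test compound, since the compound itself fluoresces weakly. Skin was processed as in the HPLC retention study, then imaged by confocal microscopy. Mean skin fluorescence intensity was calculated per group.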

Row | Compound | MIC (P. acnes [1]) [µM] | TNF-α expression level in supernatant (TNF-α) | MIC (Sau.) [µM] | NF-κB p65 expression in skin (AOD) (NF-κB (p65)) | Body weight and skin tolerance ([2]; 7-d treatment period, topical 1 mg/ml hydrogel) | Reduction in swelling volume ([2]; Day 7 of treatment, topical 1 mg/ml hydrogel (Carbopol 940), 0.05 g/10 g, n = 6) [%] | Histomorphological observation (HE staining) of skin ([2]; after 7 d topical 1 mg/ml hydrogel) | MIC (Sep.) [µM] | logP at 24 h [3] | Quantity of P. acnes in the skin (P. acnes [4]) | IL-8 mRNA expression (IL-8 mRNA) | Penetration of C6 into the skin (CLSM) [5]
1 | C[C@H]1COC2=C1C(=O)C(=O)c1c2ccc2c1CCCC2(C)C [CTS, Cryptotanshinone] | 250 (≈ 74.1 µg/mL) | although reduced, did not reach statistical significance | 125 (≈ 37 µg/mL) | slight reduction in NF-κB p65 expression | no significant weight loss or skin dryness and erythema | 64.9 | reduction in skin thickness, accompanied by a decrease in keratinization | 125 (≈ 37 µg/mL) | 4.49 | significantly reduced the quantity of P. acnes in the skin |  | 
2 | CC(C)(C)c1ccc(S(=O)(=O)/C=C/C#N)cc1 [BAY11-7085] |  | substantially suppressed TNF-α expression |  |  |  |  |  |  |  |  | restored to normal baseline levels | 
3 | CCN(CC)c1ccc2cc(-c3nc4ccccc4s3)c(=O)oc2c1 [C6, coumarin-6] |  |  |  |  |  |  |  |  |  |  |  | solely observable in the skin's stratum corneum
